Laboratory results from ChEMBL document CHEMBL1687899, “Structure-activity relationships in nucleotide oligomerization domain 1 (Nod1) agonistic γ-glutamyldiaminopimelic acid derivatives” (J Med Chem, 2011).

Columns and labels:
Type in all cases: functional, cell-based
[1] = target: T1, Nucleotide-binding oligomerization domain-containing protein 1 (Homo sapiens, UniProt Q9Y239); assay: Agonist activity at human NOD-1 expressed in human HEK293 cells assessed as NF-kappaB induction by spectrophotometric analysis
T1 sequence (Q9Y239 whole entry): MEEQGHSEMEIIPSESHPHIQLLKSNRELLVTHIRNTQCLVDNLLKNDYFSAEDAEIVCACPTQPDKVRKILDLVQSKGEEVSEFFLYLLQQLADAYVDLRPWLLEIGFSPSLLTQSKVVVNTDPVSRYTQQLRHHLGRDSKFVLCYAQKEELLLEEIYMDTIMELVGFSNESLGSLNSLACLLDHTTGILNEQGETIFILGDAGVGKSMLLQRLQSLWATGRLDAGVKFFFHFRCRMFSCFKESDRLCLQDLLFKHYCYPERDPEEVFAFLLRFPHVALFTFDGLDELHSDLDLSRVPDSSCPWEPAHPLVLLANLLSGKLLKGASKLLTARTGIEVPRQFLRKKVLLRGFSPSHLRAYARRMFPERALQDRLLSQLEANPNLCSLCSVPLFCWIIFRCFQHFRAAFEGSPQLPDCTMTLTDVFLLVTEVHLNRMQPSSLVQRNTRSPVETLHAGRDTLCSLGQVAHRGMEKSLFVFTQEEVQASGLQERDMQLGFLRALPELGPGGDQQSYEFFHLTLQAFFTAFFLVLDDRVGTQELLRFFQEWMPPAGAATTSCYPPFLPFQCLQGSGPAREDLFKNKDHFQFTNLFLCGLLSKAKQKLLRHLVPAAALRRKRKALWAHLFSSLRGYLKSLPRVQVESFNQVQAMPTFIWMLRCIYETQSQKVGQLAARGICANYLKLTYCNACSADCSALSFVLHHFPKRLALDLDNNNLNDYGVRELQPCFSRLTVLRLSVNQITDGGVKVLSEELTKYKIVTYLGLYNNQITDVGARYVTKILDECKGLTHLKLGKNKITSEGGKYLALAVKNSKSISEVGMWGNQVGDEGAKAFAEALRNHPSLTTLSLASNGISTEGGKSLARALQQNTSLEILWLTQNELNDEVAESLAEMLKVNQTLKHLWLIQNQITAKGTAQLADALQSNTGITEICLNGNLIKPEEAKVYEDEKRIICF
How it was run: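 HEK-Blue cells (HEK293 stably transfected with human Nod1 and an NF-κB/AP-1-inducible secreted alkaline phosphatase reporter) were kept in selection medium with zeocin and normocin. Cells at ~10^5 cells/mL were grown to confluency and then given graded compound concentrations. Supernatant sAP was read spectrophotometrically at 620 nm with an alkaline phosphatase-specific chromogen.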

[2] = Upregulation of CD11b expression in human […] by flow cytometry
How it was run: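 Fresh anticoagulated human whole blood was incubated with graded compound dilutions for 1 h at 37°C, with saline negative controls. Samples were chilled 15 min, then stained with anti-CD11b/Mac-1 on ice for 30 min so only surface CD11b was labelled. Erythrocytes were lysed and leukocytes fixed, then washed. Flow cytometry in single-color PE mode acquired 20,000 gated events.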

[3] = Upregulation of p38 MAPK expression in human […] by flow cytometry
How it was run: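 Fresh heparinized human whole blood was incubated with graded compound concentrations diluted in saline for 15 min at 37°C. Erythrocytes were lysed and leukocytes fixed in one step, then permeabilized in ice-cold methanol for 30 min. Cells were stained 60 min with PE anti-phospho-p38MAPK (pT180/pY182) or a PE IgG1 κ isotype control. Flow cytometry acquired 20,000 gated events.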

Compound | EC50 [1] [pM] | Activity [2] | Activity [3]
CCCCCCCCCCCC(=O)NC(CCCC(NC(=O)CC[C@@H](N)C(=O)O)C(=O)O)C(=O)O (some centres undefined) | 550 |  | 
CCCCCCCCCCCNC(=O)[C@H](N)CCC(=O)NC(CCCC(N)C(=O)O)C(=O)O (some centres undefined) | 826 |  | 
CCCCCCCCCCCC(=O)N[C@H](CCC(=O)NC1CCCCNC1=O)C(=O)O (some centres undefined) | 1730 |  | 
CCCCCCCCCCCC(=O)N[C@H](CCC(=O)N[C@@H](CCCCN)C(=O)O)C(=O)O | 570 |  | 
CCCCCCCCCCCC(=O)NC(CCCC(NC(=O)CC[C@@H](NC(=O)CCCCCCCCCCC)C(=O)O)C(=O)O)C(=O)O (some centres undefined) | 580 |  | 

The next compounds have a lower EC50 [1] than those just listed; values first:

EC50 [1] [pM] | Compound | Activity [2] | Activity [3]
134 | CCCCCCCCCCCOC(=O)[C@@H](CCC(=O)NC(CCCC(N)C(=O)O)C(=O)O)NC(=O)CCCCCCCCCCC (some centres undefined) |  | 
120 | CCCCCCCCCCCCCCCCN(CCCCCCCCCCCCCCCC)[C@H](CCC(=O)NC(CCCC(N)C(=O)O)C(=O)O)C(=O)O (some centres undefined) |  | 
238 | CCCCCCCCCCCOC(=O)[C@@H](CCC(=O)NC(CCCC(N)C(=O)O)C(=O)O)NC(=N)N (some centres undefined) |  | 
504 | CCCCCCCCCCCC(=O)NCCCC(=O)NC(CCCC(N)C(=O)O)C(=O)O (centres undefined) |  | 
66 | CCCCCCCCCCCOC(=O)[C@H](N)CCC(=O)NC(CCCC(N)C(=O)O)C(=O)O (some centres undefined) |  | 
27 | CCCCCCCCCCCC(=O)N[C@H](CCC(=O)NC(CCCC(N)C(=O)O)C(=O)O)C(=O)O (some centres undefined) | Dose-dependent effect | Dose-dependent effect
200 | CCCCCCCCN(CCCCCCCC)[C@H](CCC(=O)NC(CCCC(N)C(=O)O)C(=O)O)C(=O)O (some centres undefined) |  | 
